Measurements: ChEMBL document CHEMBL4033786, “Discovery of Novel 1-Cyclopentenyl-3-phenylureas as Selective, Brain Penetrant, and Orally Bioavailable CXCR2 Antagonists” (J Med Chem, 2018)
≈ marks a conversion by molar mass, not a printed value.

Tests used:
Mus musculus = assay: Antiinflammatory activity in C57Bl/6 mouse air pouch model assessed as inhibition of carrageenan-induced neutrophil infiltration administered po bid starting from day 3 post air reinflation at 4 hrs post carrageenan induction measured on day 6 post last dose; assay type: functional, organism-based
Outline: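 Male C57Bl/6 mice aged 6–8 weeks received 5 mL air dorsally under pentobarbital on day 0, with 2.5 mL re-inflations on days 3 and 6. Oral dosing of vehicle or 1, 3 or 10 mg/kg BID ran from day 3; on day 6 dosing preceded re-inflation and 1 mL 2% carrageenan. At 4 h the pouch was lavaged with 4 mL PBS, and neutrophils were counted on Giemsa-stained cytospins as % of vehicle. One-way ANOVA with Bonferroni.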

[1] = biological target: T1, C-X-C chemokine receptor type 2 (Homo sapiens, UniProt P25025); assay: Antagonist activity at TEV protease cleavage site linked GAL4-VP16-fused recombinant human CXCR2 expressed in cells assessed as inhibition of […] human CXCL1-stimulated beta-arrestin recruitment by CCF4-AM-fluorescence based FRET assay; assay type: cell-based; conditions: read-out: IC50
T1 sequence (P25025 whole entry): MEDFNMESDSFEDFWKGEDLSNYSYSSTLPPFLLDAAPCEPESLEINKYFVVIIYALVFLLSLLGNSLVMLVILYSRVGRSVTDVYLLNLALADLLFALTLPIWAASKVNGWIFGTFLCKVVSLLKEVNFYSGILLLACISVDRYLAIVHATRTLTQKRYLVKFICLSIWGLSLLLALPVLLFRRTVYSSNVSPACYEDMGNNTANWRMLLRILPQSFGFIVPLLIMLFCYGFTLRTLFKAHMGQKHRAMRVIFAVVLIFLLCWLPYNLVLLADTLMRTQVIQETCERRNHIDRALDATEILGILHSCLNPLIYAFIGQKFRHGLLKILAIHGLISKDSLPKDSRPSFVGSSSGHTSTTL
Outline: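 Stable cell line expressing recombinant human CXCR2 linked to a TEV site and Gal4-VP16. Cells were starved 24 h at 37 °C, 5% CO2, then resuspended at ~200,000 cells/mL. They were given compound in DMSO (concentration-response), stimulated with 80 nM hCXCL1 and incubated overnight at 37 °C. CCF4-AM substrate was then added for 2 h at RT in the dark.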

[2] = Solubility of compound in fasted state simulated intestinal fluid measured after 4 hrs; assay type: physicochemical
Outline: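 Solubility in FaSSIF, read after 4 h incubation.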

[3] = Efflux ratio of passive permeability in MDCK2-MDR1 cells transduced with BacMam2-BCRP at 3 uM after 90 mins by Transwell assay; assay type: ADME, cell-based, Canis lupus familiaris, MDCK-MDR1; conditions: dog
Outline: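 MDCKII-MDR1 cells transduced with BacMam2-BCRP in Transwells. Compound at 3 μM was measured in duplicate, A→B and B→A, after 90 min, with and without 5 μM GF120918. ER = B→A/A→B permeability without inhibitor. System qualified with amprenavir and dantrolene ERs.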

[4] = Clearance in Wistar rat blood at 0.98 mg/kg, iv measured up to 4 hrs post dose; assay type: ADME, organism-based
[5] = Elimination half life in Wistar rat at 0.98 mg/kg, iv measured up to 4 hrs post dose; assay type: ADME, organism-based; conditions: in vivo, read-out: beta t1/2 (converted)
Rattus norvegicus [6] = assay: Dose normalized AUC (0 to infinity) in Wistar rat at 0.98 mg/kg, iv measured up to 4 hrs post dose; assay type: ADME, organism-based; conditions: in vivo
Rattus norvegicus [7] = assay: Dose normalized AUC (0 to infinity) in Wistar rat at 2.41 mg/kg, po measured up to 4 hrs post dose; assay type: ADME, organism-based; conditions: in vivo
[8] = Clearance in dog blood at 0.85 mg/kg, iv measured up to 4 hrs post dose; assay type: ADME, organism-based, Canis lupus familiaris
[9] = Volume of distribution at steady state in dog at 0.85 mg/kg, iv measured up to 4 hrs post dose; assay type: ADME, organism-based, Canis lupus familiaris; conditions: in vivo, read-out: Vdss
[10] = Cmax in dog at 1.29 mg/kg, po measured up to 4 hrs post dose; assay type: ADME, organism-based, Canis lupus familiaris; parameters: dose 1.29 mg/kg, route oral; conditions: in vivo
[11] = biological target: C-C chemokine receptor type 2 (Homo sapiens, UniProt P41597); assay: Agonist activity at CCR2 (unknown origin)
Chain of C-C chemokine receptor type 2 (P41597 whole entry): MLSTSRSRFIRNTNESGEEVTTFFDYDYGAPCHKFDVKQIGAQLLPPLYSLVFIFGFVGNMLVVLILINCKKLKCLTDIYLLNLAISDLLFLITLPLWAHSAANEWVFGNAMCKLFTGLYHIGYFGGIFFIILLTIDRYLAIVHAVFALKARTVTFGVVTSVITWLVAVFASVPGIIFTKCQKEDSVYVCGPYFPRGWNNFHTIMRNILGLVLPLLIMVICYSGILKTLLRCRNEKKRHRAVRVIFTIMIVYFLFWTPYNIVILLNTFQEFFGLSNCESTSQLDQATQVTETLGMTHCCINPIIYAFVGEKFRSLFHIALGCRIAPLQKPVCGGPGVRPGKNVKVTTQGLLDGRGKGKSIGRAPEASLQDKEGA
Outline: (§1)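 β-arrestin assays run in both agonist and antagonist modes across a panel of 18 CXC and CC chemokine receptors.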

[12] = biological target: C-C chemokine receptor type 4 (Homo sapiens, UniProt P51679); assay: Agonist activity at CCR4 (unknown origin); outline: as §1
Chain of C-C chemokine receptor type 4 (P51679 whole entry): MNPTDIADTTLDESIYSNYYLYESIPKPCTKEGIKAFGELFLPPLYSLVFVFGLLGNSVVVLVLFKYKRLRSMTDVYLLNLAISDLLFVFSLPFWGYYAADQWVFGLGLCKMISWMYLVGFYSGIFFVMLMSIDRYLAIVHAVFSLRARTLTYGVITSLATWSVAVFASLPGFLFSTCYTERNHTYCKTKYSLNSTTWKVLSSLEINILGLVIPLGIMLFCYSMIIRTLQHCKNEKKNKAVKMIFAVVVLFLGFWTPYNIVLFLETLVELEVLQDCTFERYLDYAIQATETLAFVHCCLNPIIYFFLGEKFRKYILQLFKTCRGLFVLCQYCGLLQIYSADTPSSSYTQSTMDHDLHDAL

[13] = biological target: T2, C-C chemokine receptor type 7 (Homo sapiens, UniProt P32248); assay: Agonist activity at CCR7 (unknown origin); outline: as §1
T2 sequence (P32248 whole entry): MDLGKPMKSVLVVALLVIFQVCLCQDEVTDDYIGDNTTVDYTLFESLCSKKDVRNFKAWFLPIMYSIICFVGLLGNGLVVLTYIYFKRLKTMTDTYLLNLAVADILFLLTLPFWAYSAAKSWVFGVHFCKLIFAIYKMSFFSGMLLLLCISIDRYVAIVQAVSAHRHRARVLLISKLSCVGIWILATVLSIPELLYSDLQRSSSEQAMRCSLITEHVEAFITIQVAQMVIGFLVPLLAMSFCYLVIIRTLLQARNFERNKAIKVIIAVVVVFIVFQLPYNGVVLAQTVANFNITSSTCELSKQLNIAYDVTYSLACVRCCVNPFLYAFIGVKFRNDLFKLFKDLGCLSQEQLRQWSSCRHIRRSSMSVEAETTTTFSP

[14] = biological target: C-C chemokine receptor type 8 (Homo sapiens, UniProt P51685); assay: Agonist activity at CCR8 (unknown origin); outline: as §1
Chain of C-C chemokine receptor type 8 (P51685 whole entry): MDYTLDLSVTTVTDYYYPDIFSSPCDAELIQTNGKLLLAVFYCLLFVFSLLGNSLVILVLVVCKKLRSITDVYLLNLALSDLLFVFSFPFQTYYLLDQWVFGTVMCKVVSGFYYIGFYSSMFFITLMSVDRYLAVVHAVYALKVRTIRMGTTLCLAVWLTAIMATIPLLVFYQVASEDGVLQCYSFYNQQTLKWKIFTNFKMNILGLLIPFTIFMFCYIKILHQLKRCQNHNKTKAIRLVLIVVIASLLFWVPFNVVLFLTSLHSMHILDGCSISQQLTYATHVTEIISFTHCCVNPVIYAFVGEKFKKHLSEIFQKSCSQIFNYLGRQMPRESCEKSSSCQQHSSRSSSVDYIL

Chemerin-like receptor 1 [15] = biological target: T3, Chemerin-like receptor 1 (Homo sapiens, UniProt Q99788); assay: Agonist activity at CMKLR1 (unknown origin); outline: as §1
T3 sequence (Q99788 whole entry): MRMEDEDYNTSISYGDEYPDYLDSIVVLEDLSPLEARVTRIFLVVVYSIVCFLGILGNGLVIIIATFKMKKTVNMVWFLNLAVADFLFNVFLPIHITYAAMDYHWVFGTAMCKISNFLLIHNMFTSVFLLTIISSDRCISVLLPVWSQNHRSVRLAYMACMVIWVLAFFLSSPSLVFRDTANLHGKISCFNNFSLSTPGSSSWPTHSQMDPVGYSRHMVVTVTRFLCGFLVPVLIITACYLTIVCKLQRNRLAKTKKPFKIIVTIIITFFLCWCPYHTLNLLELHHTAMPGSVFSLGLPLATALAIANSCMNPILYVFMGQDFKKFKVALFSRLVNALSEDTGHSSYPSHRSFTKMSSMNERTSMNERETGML

[16] = biological target: T4, CX3C chemokine receptor 1 (Homo sapiens, UniProt P49238); assay: Agonist activity at CX3CR1 (unknown origin); outline: as §1
T4 sequence (P49238 whole entry, the tested form may be a part): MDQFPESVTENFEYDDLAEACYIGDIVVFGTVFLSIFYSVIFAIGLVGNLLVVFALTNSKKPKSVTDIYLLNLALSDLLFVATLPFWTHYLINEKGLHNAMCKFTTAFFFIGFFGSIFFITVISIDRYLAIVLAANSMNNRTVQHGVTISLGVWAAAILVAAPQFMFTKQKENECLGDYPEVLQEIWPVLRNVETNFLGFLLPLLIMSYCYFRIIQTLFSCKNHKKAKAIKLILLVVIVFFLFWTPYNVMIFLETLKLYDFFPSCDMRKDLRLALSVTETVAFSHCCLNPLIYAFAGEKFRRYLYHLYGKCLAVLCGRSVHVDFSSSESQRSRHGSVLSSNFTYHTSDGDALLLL

[17] = biological target: T1, C-X-C chemokine receptor type 2; assay: Agonist activity at TEV protease cleavage site linked GAL4-VP16-fused recombinant human CXCR2 expressed in cells assessed as induction of beta-arrestin recruitment by CCF4-AM-fluorescence based FRET assay; assay type: cell-based
Outline: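 Part of an 18-receptor chemokine panel run in agonist and antagonist modes. Stable line carrying human CXCR2 linked to a TEV site and Gal4-VP16 was starved 24 h at 37 °C, 5% CO2, and incubated overnight with compound dispensed in DMSO. CCF4-AM substrate was loaded for 2 h at room temperature in the dark. Read-out was the background-subtracted 460/530 nm ratio, with sigmoidal curve fit.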

[18] = biological target: C-X-C chemokine receptor type 4 (Homo sapiens, UniProt P61073); assay: Agonist activity at CXCR4 (unknown origin); outline: as §1
Chain of C-X-C chemokine receptor type 4 (P61073 whole entry): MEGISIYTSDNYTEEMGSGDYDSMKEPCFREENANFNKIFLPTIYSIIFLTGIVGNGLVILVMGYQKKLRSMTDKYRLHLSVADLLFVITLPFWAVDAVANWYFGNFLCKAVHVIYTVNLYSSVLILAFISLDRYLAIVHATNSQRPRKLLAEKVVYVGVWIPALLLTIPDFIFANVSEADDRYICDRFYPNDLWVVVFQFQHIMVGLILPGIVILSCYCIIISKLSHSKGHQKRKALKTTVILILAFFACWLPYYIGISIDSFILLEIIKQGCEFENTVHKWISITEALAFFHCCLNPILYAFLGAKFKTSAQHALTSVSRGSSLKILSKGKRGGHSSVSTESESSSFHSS

[19] = biological target: C-X-C chemokine receptor type 5 (Homo sapiens, UniProt P32302); assay: Agonist activity at CXCR5 (unknown origin); outline: as §1
Chain of C-X-C chemokine receptor type 5 (P32302 whole entry): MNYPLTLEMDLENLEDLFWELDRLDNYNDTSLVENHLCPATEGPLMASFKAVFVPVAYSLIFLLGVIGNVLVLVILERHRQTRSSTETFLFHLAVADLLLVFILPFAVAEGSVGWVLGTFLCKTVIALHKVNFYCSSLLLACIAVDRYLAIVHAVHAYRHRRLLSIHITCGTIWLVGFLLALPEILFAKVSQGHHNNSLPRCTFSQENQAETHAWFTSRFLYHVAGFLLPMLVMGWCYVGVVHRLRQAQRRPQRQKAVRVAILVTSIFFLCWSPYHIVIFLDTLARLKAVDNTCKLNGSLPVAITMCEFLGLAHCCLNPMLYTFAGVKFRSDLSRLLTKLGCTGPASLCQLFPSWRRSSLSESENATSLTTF

[20] = biological target: Atypical chemokine receptor 3 (Homo sapiens, UniProt P25106); assay: Agonist activity at CXCR7 (unknown origin); outline: as §1
Chain of Atypical chemokine receptor 3 (P25106 whole entry): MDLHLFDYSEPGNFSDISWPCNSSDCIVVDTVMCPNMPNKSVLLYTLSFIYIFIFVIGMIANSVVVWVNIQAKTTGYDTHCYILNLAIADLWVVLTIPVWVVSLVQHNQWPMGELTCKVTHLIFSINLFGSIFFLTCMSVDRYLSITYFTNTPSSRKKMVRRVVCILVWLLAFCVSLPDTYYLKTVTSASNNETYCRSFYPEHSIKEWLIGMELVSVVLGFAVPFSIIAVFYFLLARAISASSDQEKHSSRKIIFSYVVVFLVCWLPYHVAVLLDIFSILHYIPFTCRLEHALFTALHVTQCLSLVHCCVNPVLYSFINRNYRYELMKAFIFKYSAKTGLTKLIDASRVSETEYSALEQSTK

[21] = biological target: C-C chemokine receptor type 6 (Homo sapiens, UniProt P51684); assay: Antagonist activity at CCR6 (unknown origin); outline: as §1
Chain of C-C chemokine receptor type 6 (P51684 whole entry): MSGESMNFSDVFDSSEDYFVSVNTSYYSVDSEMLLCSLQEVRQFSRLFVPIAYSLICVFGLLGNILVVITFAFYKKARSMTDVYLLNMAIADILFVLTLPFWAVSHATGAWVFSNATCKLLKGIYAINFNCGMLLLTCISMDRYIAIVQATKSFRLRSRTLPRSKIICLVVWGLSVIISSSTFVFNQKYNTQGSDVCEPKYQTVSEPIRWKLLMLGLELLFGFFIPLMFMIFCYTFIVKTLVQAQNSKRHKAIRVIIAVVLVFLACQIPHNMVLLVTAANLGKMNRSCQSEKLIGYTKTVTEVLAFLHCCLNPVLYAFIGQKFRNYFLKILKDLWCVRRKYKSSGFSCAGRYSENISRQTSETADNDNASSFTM

[22] = biological target: T2, C-C chemokine receptor type 7; assay: Antagonist activity at CCR7 (unknown origin); outline: as §1
[23] = biological target: C-C chemokine receptor type 9 (Homo sapiens, UniProt P51686); assay: Antagonist activity at CCR9 (unknown origin); outline: as §1
Chain of C-C chemokine receptor type 9 (P51686 whole entry): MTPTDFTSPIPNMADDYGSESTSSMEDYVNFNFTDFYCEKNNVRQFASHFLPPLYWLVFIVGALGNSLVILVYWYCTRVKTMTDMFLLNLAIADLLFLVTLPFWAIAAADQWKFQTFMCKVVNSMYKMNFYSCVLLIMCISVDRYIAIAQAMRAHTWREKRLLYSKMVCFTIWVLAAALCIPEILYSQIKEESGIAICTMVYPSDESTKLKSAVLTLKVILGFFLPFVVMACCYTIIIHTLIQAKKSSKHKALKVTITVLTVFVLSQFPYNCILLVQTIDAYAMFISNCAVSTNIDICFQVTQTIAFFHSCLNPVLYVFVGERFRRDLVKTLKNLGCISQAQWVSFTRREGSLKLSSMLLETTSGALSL

Chemerin-like receptor 1 [24] = biological target: T3, Chemerin-like receptor 1; assay: Antagonist activity at CMKLR1 (unknown origin); outline: as §1
[25] = biological target: T4, CX3C chemokine receptor 1; assay: Antagonist activity at CX3CR1 (unknown origin); outline: as §1
[26] = biological target: C-X-C chemokine receptor type 3 (Homo sapiens, UniProt P49682); assay: Antagonist activity at CXCR3 (unknown origin); outline: as §1
Chain of C-X-C chemokine receptor type 3 (P49682 whole entry): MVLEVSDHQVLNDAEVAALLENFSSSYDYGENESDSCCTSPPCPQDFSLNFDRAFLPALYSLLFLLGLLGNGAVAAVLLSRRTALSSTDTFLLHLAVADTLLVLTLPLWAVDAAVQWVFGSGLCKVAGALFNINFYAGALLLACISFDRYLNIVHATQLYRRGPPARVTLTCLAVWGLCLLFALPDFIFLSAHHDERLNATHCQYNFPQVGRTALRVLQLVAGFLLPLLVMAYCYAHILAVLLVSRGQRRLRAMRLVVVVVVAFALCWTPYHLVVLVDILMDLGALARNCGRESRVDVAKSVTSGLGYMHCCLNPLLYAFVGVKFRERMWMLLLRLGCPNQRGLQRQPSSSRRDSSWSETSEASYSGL

Rattus norvegicus [27] = assay: Antiinflammatory activity in Wistar rat air pouch model assessed as inhibition of carrageenan-induced neutrophil infiltration administered po bid starting from day 3 post air reinflation at 4 hrs post carrageenan induction measured on day 6 post last dose; assay type: functional, organism-based
Outline: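 Male Wistar rats aged 8–10 weeks received 20 mL air, then 10 mL re-inflations on days 3 and 6. Oral dosing of vehicle or 1, 3 or 10 mg/kg BID ran from day 3, given on day 6 just before re-inflation and 1 mL 2% carrageenan. Pouch lavage (4 mL PBS) was taken at 4 h, and neutrophils were counted on Giemsa-stained cytospins as % of vehicle.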

[28] = Intrinsic clearance in human hepatocytes; assay type: ADME, cell-based, Hepatocyte
[29] = Intrinsic clearance in rat hepatocytes; assay type: ADME, cell-based, Hepatocyte

CC1=CCC[C@H]1NC(=O)Nc1ccc(Cl)c(S(=O)(=O)[C@@]2(C)CCOC2)c1O
inhibition (Mus musculus): Dose-dependent effect
IC50 [1]: 0.0052 µM
solubility at 4 h [2]: 21 µg/mL (≈ 50.6 µM)
efflux ratio at 1.5 h, 3 µM [3]: 2
clearance [4]: 9.1 mL/min/kg
half-life [5]: 4.3 h
AUC/dose (Rattus norvegicus [6]): 1829 ng·h/mL/mg/kg
AUC/dose (Rattus norvegicus [7]): 860 ng·h/mL/mg/kg
clearance [8]: 5.6 mL/min/kg
Vd [9]: 0.88 L/kg
Cmax [10]: 728 ng/mL
EC50 [11]: > 10 µM
EC50 [12]: > 10 µM
EC50 [13]: > 10 µM
EC50 [14]: > 10 µM
EC50 (Chemerin-like receptor 1 [15]): > 10 µM
EC50 [16]: > 10 µM
EC50 [17]: > 10 µM
EC50 [18]: > 10 µM
EC50 [19]: > 10 µM
EC50 [20]: > 10 µM
IC50 [21]: > 10 µM
IC50 [22]: > 10 µM
IC50 [23]: > 10 µM
IC50 (Chemerin-like receptor 1 [24]): > 10 µM
IC50 [25]: > 10 µM
IC50 [26]: > 10 µM
inhibition (Rattus norvegicus [27]): Dose-dependent effect
CLH [28]: 0.79 mL/min/g
CLH [29]: 7.7 mL/min/g
